# Activity calls are given as the source filed them. The rule behind the calls is not given here.
# Key:
# [1] = Inhibition of 6His-tagged Yersinia sp. LcrF binding to biotinylated double-stranded DNA by cell free-based chemiluminescence assay
# Procedure, shortened: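 Biotinylated double-stranded DNA carrying LcrF sites (2 nM) captured on streptavidin plates and incubated with 6His-LcrF (20 nM) plus titrated inhibitor in Hepes/ammonium sulfate/KCl/EDTA buffer with 0.2% polysorbate 20 and 0.5% non-fat milk. After washing, anti-6His then HRP secondary antibody, chemiluminescence read-out. % inhibition against control wells, curve-fitted IC50; mostly mean of two independent experiments.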
# [2] = system: J774.A1; assay: Cytotoxicity against mouse J774A1 cells assessed as LDH release at 50 ug/mL after 18 hrs by colorimetric assay; format: cell-based; settings: j774.a1, 18 h
# [3] = system: J774.A1; assay: Inhibition of Yersinia pseudotuberculosis YP3 pIB1 LcrF-mediated cytotoxicity against mouse J774A1 cells assessed as LDH release at 50 ug/mL after 18 hrs by colorimetric assay; format: cell-based; settings: Yersinia pseudotuberculosis YPIII
# Procedure, shortened: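 J774A.1 macrophages plated at 2 × 10^4 per well the day before. Y. pseudotuberculosis YPIIIpIB1 grown in 2-YT with 20 mM MgCl2 and 20 mM sodium oxalate, 90 min at 26 °C then 90 min at 37 °C. Infection at MOI 5–10 in DMEM, 2 h at 37 °C, 5% CO2. Gentamicin 50 μg/mL added, then ~18 h. Compound at 50 μg/mL in both culture and wells; vehicle DMSO/0.4% ethanolamine. LDH release measured colorimetrically, expressed as % of wild-type vehicle cytotoxicity.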
# [4] = target: T1, HTH-type transcriptional regulator ExsA (Pseudomonas aeruginosa (strain ATCC 15692 / PAO1 / 1C / PRS 101 / LMG12228), UniProt P26993); assay: Inhibition of Pseudomonas aeruginosa ExsA binding to DNA
# T1 sequence (P26993 whole entry): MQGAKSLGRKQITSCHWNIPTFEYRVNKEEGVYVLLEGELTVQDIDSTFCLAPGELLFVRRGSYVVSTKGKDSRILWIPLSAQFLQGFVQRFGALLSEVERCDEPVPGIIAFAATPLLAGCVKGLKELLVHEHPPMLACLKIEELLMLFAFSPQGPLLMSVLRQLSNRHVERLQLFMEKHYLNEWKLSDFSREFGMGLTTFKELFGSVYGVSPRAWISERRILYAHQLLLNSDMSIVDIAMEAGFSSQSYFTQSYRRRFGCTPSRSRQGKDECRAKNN
# Procedure, shortened: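 ExsA-DNA binding run like the LcrF plate assay: immobilised biotinylated DNA, His-tagged regulator, titrated inhibitor, washing, anti-6His/HRP chemiluminescent detection, % inhibition against control wells, curve-fitted IC50.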
# [5] = Inhibition of Salmonella sp. SlyA binding to DNA
# Procedure, shortened: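 Same format as the LcrF ELISA-type assay. Biotinylated double-stranded DNA carrying the binding sequence was captured on streptavidin-coated wells with His-tagged SlyA and titrated inhibitor. Buffer was 20 mM Hepes, 10 mM ammonium sulfate, 30 mM KCl, 1 mM EDTA, 0.2% polysorbate 20 and 0.5% non-fat milk. After washing, bound complex was detected with anti-6His then HRP secondary and chemiluminescence. IC50 came from dose-response fits against control wells.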
# [6] = system: Yersinia pseudotuberculosis; assay: Antimicrobial activity against Yersinia pseudotuberculosis after 18 to 24 hrs by CLSI microdilution test; format: functional
# [7] = system: Staphylococcus aureus; assay: Antimicrobial activity against Staphylococcus aureus RN450 after 18 to 24 hrs by CLSI microdilution test; format: functional
# [8] = system: Escherichia coli; assay: Antimicrobial activity against Escherichia coli ATCC 25922 after 18 to 24 hrs by CLSI microdilution test; format: functional
# [9] = system: Nucleic Acid; assay: Binding affinity to supercoiled Escherichia coli pET-15b DNA after 30 mins by agarose gel electrophoresis assay; format: nucleic-acid assay
# Procedure, shortened: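 Nonspecific DNA binding: compounds diluted to 1 mg/mL in DMSO with 0.4% ethanolamine, then added 1:10 (final 100 μg/mL) to 100 ng supercoiled pET-15b plasmid in 20 mM Hepes pH 7.6, 10 mM ammonium sulfate, 30 mM KCl, 1 mM EDTA, 0.2% polysorbate-20; 30 min room temperature; 0.8% agarose gel, ethidium bromide stain; migration shift scored; vehicle control.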
SMILES,IC50 [1] [µM],Activity [2],other results
O=C(NCc1ccc(-c2nc3ccc([N+](=O)[O-])cc3n2O)cc1)c1ccc(F)cc1,> 58.4,Non-toxic,–
COc1ccc(/C=C/C(=O)Nc2ccc(-c3nc4ccc([N+](=O)[O-])cc4n3O)cc2)cc1,8,Non-toxic,Activity [3]: Active; IC50 [4]: 5.9 µM; IC50 [5]: > 55.2 µM; MIC [6]: > 64 µg/mL; MIC [7]: > 64 µg/mL; MIC [8]: > 64 µg/mL
O=C(/C=C/c1ccc(F)cc1)Nc1ccc(-c2nc3ccc([N+](=O)[O-])cc3n2O)c(F)c1,6.5,Non-toxic,–
O=C(/C=C/c1ccc(F)cc1)Nc1ccc(-c2nc3ccc(C(F)(F)F)cc3n2O)cc1,59.7,Non-toxic,–
O=C(/C=C/c1ccc(F)cc1)Nc1ccc(-c2nc3cc(F)c([N+](=O)[O-])cc3n2O)cc1,26.6,Non-toxic,–
O=C(/C=C/c1ccccc1)Nc1ccc(-c2nc3ccc([N+](=O)[O-])cc3n2O)cc1,6.9,Non-toxic,–
O=C(CCc1ccc(F)cc1)Nc1ccc(-c2nc3ccc([N+](=O)[O-])cc3n2O)cc1,> 53.5,Non-toxic,–
O=C(/C=C/c1ccc(F)cc1)Nc1ccc(-c2nc3ccc(Cl)cc3n2O)cc1,> 100,Non-toxic,–
O=C(/C=C/c1ccc(F)cc1)Nc1ccc(-c2nc3ccc(-n4ccnc4)cc3n2O)cc1,37.3,Non-toxic,–
N#Cc1ccc2nc(-c3ccc(NC(=O)/C=C/c4ccc(F)cc4)cc3)n(O)c2c1,8.3,Non-toxic,–
O=C(/C=C/c1ccc(F)cc1)Nc1ccc(-c2nc3ccc([N+](=O)[O-])cc3n2O)cc1F,20.7,Non-toxic,–
O=C(/C=C/c1ccc(C(F)(F)F)cc1)Nc1ccc(-c2nc3ccc([N+](=O)[O-])cc3n2O)cc1,6.4,Non-toxic,–
CN(C)CCN(C)c1cc2nc(-c3ccc(NC(=O)/C=C/c4ccc(F)cc4)cc3)n(O)c2cc1[N+](=O)[O-],–,Non-toxic,IC50 [9]: 3.3 µM
O=C(/C=C/c1ccc(F)cc1)Nc1ccc(-c2nc3ccc(C(=O)O)cc3n2O)cc1,38.5,Non-toxic,–
COc1cc(NC(=O)/C=C/c2ccc(F)cc2)ccc1-c1nc2ccc([N+](=O)[O-])cc2n1O,13.5,Non-toxic,–
O=C(Nc1ccc(-c2nc3ccc([N+](=O)[O-])cc3n2O)cc1)c1ccc(F)cc1,17.7,Non-toxic,–
CCOc1cc2nc(-c3ccc(NC(=O)/C=C/c4ccc(F)cc4)cc3)n(O)c2cc1[N+](=O)[O-],17.1,Non-toxic,Activity [3]: Active
O=C(/C=C/c1ccc(F)cc1)Nc1ccc(-c2nc3ccc([N+](=O)[O-])cc3n2O)cc1,3.9,Non-toxic,Activity [3]: Active; IC50 [4]: 3.5 µM; IC50 [5]: > 53.8 µM; MIC [6]: > 64 µg/mL; MIC [7]: > 64 µg/mL; MIC [8]: > 64 µg/mL
CN(C)c1ccc(/C=C/C(=O)Nc2ccc(-c3nc4ccc([N+](=O)[O-])cc4n3O)cc2)cc1,16.9,Non-toxic,–
O=C(/C=C/c1ccc(-n2cnnc2)cc1)Nc1ccc(-c2nc3ccc([N+](=O)[O-])cc3n2O)cc1,35.7,Non-toxic,–
O=C(/C=C/c1ccc(F)cc1)Nc1ccc(-c2nc3ccc(F)cc3n2O)cc1,> 100,Non-toxic,–
CN(C)c1cc2nc(-c3ccc(NC(=O)/C=C/c4ccc(F)cc4)cc3)n(O)c2cc1[N+](=O)[O-],66,Non-toxic,–

SMILES,IC50 [1] [µM],Activity [2],other results
O=C(Cc1ccc(F)cc1)Nc1ccc(-c2nc3ccc([N+](=O)[O-])cc3n2O)cc1,> 58.4,Non-toxic,–
Cc1cc2nc(-c3ccc(NC(=O)/C=C/c4ccc(F)cc4)cc3)n(O)c2cc1[N+](=O)[O-],7.6,Non-toxic,Activity [3]: Active; IC50 [4]: 6.7 µM; IC50 [5]: > 52 µM; MIC [6]: > 64 µg/mL; MIC [7]: > 64 µg/mL; MIC [8]: > 64 µg/mL
CS(=O)(=O)c1ccc2nc(-c3ccc(NC(=O)/C=C/c4ccc(F)cc4)cc3)n(O)c2c1,87.4,Non-toxic,–
N#Cc1ccc(/C=C/C(=O)Nc2ccc(-c3nc4ccc([N+](=O)[O-])cc4n3O)cc2)cc1,16.4,Non-toxic,Activity [3]: Active
O=C(/C=C/c1ccc(F)cc1)Nc1ccc(-c2nc3ccc(-n4cccn4)cc3n2O)cc1,53.7,Non-toxic,–
Cc1ccc(/C=C/C(=O)Nc2ccc(-c3nc4ccc([N+](=O)[O-])cc4n3O)cc2)cc1,0.8,Non-toxic,Activity [3]: inactive
COc1ccc(/C=C/C(=O)Nc2ccc(-c3nc4ccc([N+](=O)[O-])cc4n3O)cc2)c(OC)c1,38.5,Non-toxic,–
O=C(/C=C/c1ccc(F)cc1)Nc1ccc(-c2nc3ccncc3n2O)cc1,> 54.8,Non-toxic,–
Cc1cc(-c2nc3ccc([N+](=O)[O-])cc3n2O)ccc1NC(=O)/C=C/c1ccc(F)cc1,25.3,Non-toxic,–
O=C(/C=C/c1ccc(-c2c[nH]cn2)cc1)Nc1ccc(-c2nc3ccc([N+](=O)[O-])cc3n2O)cc1,> 44.8,Non-toxic,–
O=C(/C=C/c1ccc(F)c(F)c1)Nc1ccc(-c2nc3ccc([N+](=O)[O-])cc3n2O)cc1,14.5,Non-toxic,Activity [3]: Active
O=C(/C=C/c1ccc(F)cc1F)Nc1ccc(-c2nc3ccc([N+](=O)[O-])cc3n2O)cc1,5,Non-toxic,–
O=C(/C=C/c1ccc(F)cc1)NCc1ccc(-c2nc3ccc([N+](=O)[O-])cc3n2O)cc1,14,Non-toxic,–
CC(=O)c1ccc2nc(-c3ccc(NC(=O)/C=C/c4ccc(F)cc4)cc3)n(O)c2c1,39.4,Non-toxic,–
CN1CCN(CCOc2cc3nc(-c4ccc(NC(=O)/C=C/c5ccc(F)cc5)cc4)n(O)c3cc2[N+](=O)[O-])CC1,–,Non-toxic,IC50 [9]: 3.1 µM
O=C(/C=C/c1ccc(F)cc1)Nc1ccc(-c2nc3ccc([N+](=O)[O-])cc3n2O)nc1,10.8,Non-toxic,Activity [3]: inactive
CC(C)c1ccc(/C=C/C(=O)Nc2ccc(-c3nc4ccc([N+](=O)[O-])cc4n3O)cc2)cc1,> 50.9,Non-toxic,–
COc1ccccc1/C=C/C(=O)Nc1ccc(-c2nc3ccc([N+](=O)[O-])cc3n2O)cc1,20.9,Non-toxic,–
O=C(/C=C/c1ccc(F)cc1)Nc1ccc(-c2nc3ccccc3n2O)cc1,> 100,Non-toxic,–
O=C(/C=C/c1ccc(F)cc1)Nc1ccc(-c2nc3ccc([N+](=O)[O-])cc3n2O)cn1,7.4,Non-toxic,–
O=C(/C=C/c1ccc(O)cc1)Nc1ccc(-c2nc3ccc([N+](=O)[O-])cc3n2O)cc1,> 57,Non-toxic,–

# — ChEMBL document CHEMBL1155196, “N-hydroxybenzimidazole inhibitors of the transcription factor LcrF in Yersinia: novel antivirulence agents” (J Med Chem, 2009)
